Tests used:
Assay type in all cases: functional
Oryctolagus cuniculus [1] = species: Oryctolagus cuniculus; assay: Concentration which inhibits 50% of contraction induced by potassium on rabbit renal artery
Outline: (§1)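 Endothelium-denuded arterial rings, with denudation confirmed by no acetylcholine (1 μM) relaxation of tissue precontracted with phenylephrine 0.1 μM. After reproducible 40 mM K+ responses, sustained tonic contraction to K+ 40 mM or phenylephrine 5 μM. Test compound added cumulatively until maximal relaxation.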

Oryctolagus cuniculus [2] = species: Oryctolagus cuniculus; assay: Inhibitory selectivity for Phenylephrine (PE) and Potassium (K+) induced contraction on rabbit renal artery
Oryctolagus cuniculus [3] = species: Oryctolagus cuniculus; assay: Concentration which inhibits 50% of contraction induced by phenylephrine on rabbit renal artery; outline: as §1
Oryctolagus cuniculus [4] = species: Oryctolagus cuniculus; assay: Inhibition of contraction induced by caffeine on rabbit renal artery; design: concentration or dose not given beside the values
Outline: (§2)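 Male New Zealand White rabbit left renal artery rings (2.5–3 mm) in Krebs' solution at 37 °C, gassed 95% O2/5% CO2, 3 g preload, 90 min equilibration, isometric tension. Three matched control contractions to caffeine 10 mM, then caffeine contractions repeated at 20 min with each rising test concentration until maximal inhibition. IC50 by linear regression; five to nine preparations.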

Oryctolagus cuniculus [5] = species: Oryctolagus cuniculus; assay: Concentration which inhibits 50% of contraction induced by caffeine on rabbit renal artery; outline: as §2
Oryctolagus cuniculus [6] = species: Oryctolagus cuniculus; assay: Inhibition of contraction induced by phenylephrine on rabbit renal artery; outline: as §1
Oryctolagus cuniculus [7] = species: Oryctolagus cuniculus; assay: Inhibition of contraction induced by potassium on rabbit renal artery; outline: as §1

SMILES | IC50 (Oryctolagus cuniculus [1]) [µM] | IC50 ratio (Oryctolagus cuniculus [2]) | IC50 (Oryctolagus cuniculus [3]) [µM] | Inhibition (Oryctolagus cuniculus [4]) [%] | IC50 (Oryctolagus cuniculus [5]) [µM] | Inhibition (Oryctolagus cuniculus [6]) [%] | Inhibition (Oryctolagus cuniculus [7]) [%]
COc1ccc(CCNCCC2CN(Cc3ccc(OC)c(OC)c3)c3ccccc3O2)cc1OC (stereo not drawn) | 15.1 | 2.2 | 33.7 | 57 | 30 |  | 
COc1ccc(CCNCC2CN(Cc3ccccc3)c3ccccc3O2)cc1OC (stereo not drawn) | 9.4 | 1.2 | 11.4 | 48 | > 30 |  | 
CN(CCOC(c1ccc(F)cc1)c1ccc(F)cc1)CC1CNc2ccccc2O1 (stereo not drawn) |  |  |  | 23 | > 30 |  | 
O=C1Nc2cc3c(cc2OC1CCCN1CCN(c2ccc(F)cc2)CC1)OCCO3 (stereo not drawn) | 45.3 | 0.009 | 0.43 | 22 | > 30 |  | 
COc1ccc(CCNCCCC2CN(C(=O)c3ccccc3)c3ccccc3O2)cc1OC (stereo not drawn) | 8.4 | 1.5 | 12.6 |  | 30 |  | 
COc1ccc(CCNCCCC2CNc3ccccc3O2)cc1OC (stereo not drawn) | > 100 |  | 100 | 16 | > 30 | 49 | 30
COc1ccc(CCNCCC2CN(Cc3ccccc3)c3ccccc3O2)cc1OC (stereo not drawn) | 4.4 | 2.3 | 10.1 |  | 12.3 |  | 
Fc1ccc(N2CCN(CC3CNc4ccccc4O3)CC2)cc1 (stereo not drawn) | 24.7 | 0.07 | 1.6 | 9 | > 30 |  | 
COc1ccc(CCNCCCC2Oc3cc4c(cc3NC2=O)OCCO4)cc1OC (stereo not drawn) | > 100 |  | 14.2 | 0 | > 30 |  | 38
Fc1ccc(N2CCN(CCCC3CNc4ccccc4O3)CC2)cc1 (stereo not drawn) | 11 | 0.29 | 3.2 | 22 | > 30 |  | 
CN1CC(CN2CCN(c3ccc(F)cc3)CC2)Oc2ccccc21 (stereo not drawn) | 23.1 | 0.06 | 1.4 | 32 | > 30 |  | 
Fc1ccc(C(OCCNCC2CN(Cc3ccccc3)c3ccccc3O2)c2ccc(F)cc2)cc1 (stereo not drawn) | 17.6 | 5.3 | 93.3 | 5 | > 30 |  | 
COc1ccc(CCN(C)CCC2CN(Cc3ccccc3)c3ccccc3O2)cc1OC (stereo not drawn) | 7.9 | 4.1 | 32.6 | 37 | > 30 |  | 
Fc1ccc(C(OCCNCC2CNc3ccccc3O2)c2ccc(F)cc2)cc1 (stereo not drawn) | 74.8 |  |  |  | 26.3 |  | 
